Converted amounts (≈) assume the structure as drawn. Read-outs that look alike come from different tables or passages of the source.
Columns and labels:
[1] = test system: GFP-transfected Leishmania (Viannia) panamensis amastigotes in U937 cell line; details: L. (V.) panamensis in U937 cells, GFP flow cytometry; ref Varela et al., 2009; cited from earlier work
[2] = standard doses (0.3 mg/kg days 1 and 2, increasing to 0.5 mg/kg) during clinical therapy; ref Atkinson, Jr. and Bennett, 1978; cited from earlier work
[3] = test system: egfp transfected Leishmania amazonensis amastigotes in THP-1 cells; test: microbe, parasite or virus in culture; format: cell-based
[4] = test system: Leishmania amazonensis infected cells; test: Infection measured by standard Giemsa staining of cells; format: cell-based
[5] = test system: egfp transfected Leishmania amazonensis amastigotes in PBMC derived macrophages; test: microbe, parasite or virus in culture; format: cell-based
[6] = test system: human PBMC derived macrophages; test: Trypan blue dye exclusion cytotoxicity test, human PBMC derived macrophages; format: cell-based
Method in brief: (§1)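 Macrophages prepared before testing: THP-1 cells were grown in RPMI 1640 with 10% heat-inactivated FBS at 37°C and 5% CO2, then stimulated with 20 nM PMA. PBMC-derived cells were stimulated with autologous platelet-poor serum. After test compound exposure, clear (viable) and blue cells were counted on a hemocytometer to give percent viability. CC50 came from a variable-slope sigmoidal fit normalised to untreated cells. Assays were run in duplicate.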

[7] = test system: THP-1 cells; test: Trypan blue dye exclusion cytotoxicity test, THP-1 cells; format: cell-based, human
Method in brief: as §1

[8] = test system: human PBMC derived macrophages; format: cell-based

meglumine antimoniate
EC50 [1]: 20 µg/mL

C[C@@H]1[C@H](O)[C@@H](C)/C=C/C=C/C=C/C=C/C=C/C=C/C=C/[C@H](O[C@@H]2O[C@H](C)[C@@H](O)[C@H](N)[C@@H]2O)C[C@@H]2O[C@](O)(C[C@@H](O)C[C@@H](O)[C@H](O)CC[C@@H](O)C[C@@H](O)CC(=O)O[C@H]1C)C[C@H](O)[C@H]2C(=O)O [Amphotericin B, amphotericin B]
serum level [2]: above 0.2 μg/ml | EC50 [1]: 0.078 µg/mL (≈ 0.0844 µM) | EC50 ([3]; Leishmania amazonensis, THP-1): 0.1445 ± 0.0005 µg/mL (≈ 0.156 µM) | Selective Index (SI) ([3]; THP-1 cells, ratio of EC50 and CC50): 105.2 | EC50 [4]: 0.074 µg/mL (≈ 0.0801 µM) | EC50 ([5]; Leishmania amazonensis, in Homo sapiens): 0.179 ± 0.035 µg/mL (≈ 0.194 µM) | Selective Index (SI) ([5]; human PBMC derived macrophages, ratio of EC50 and CC50): 355.9 | Selective Index (SI) ([5]; human PBMC derived macrophages, ratio of EC50 and CC50, listed as amphotericin B): 356

O.O.O.O.O.O.O.O.O.O=C([O-])[C@@H]1[O][Sb](=[O])([O][Sb]2(=[O])[O][C@H]([C@H](O)CO)[C@H](O)[C@H](C(=O)[O-])[O]2)[O][C@H]([C@H](O)CO)[C@@H]1O.[Na+].[Na+].[Na+] (stereo partly drawn) [Sodium stibogluconate, sodium stibogluconate]
CC50 [6]: 6300 ± 2800 µg/mL | CC50 [7]: 4600 ± 1100 µg/mL | EC50 ([5]; human PBMC derived macrophages, GFP fluorescence): 194.8 ± 36.4 µg/mL

CCCCCCCCCCCCCCCCOP(=O)([O-])OCC[N+](C)(C)C [Miltefosine, miltefosine]
toxicity against the macrophages [8]: significant toxicity | Selective Index (SI) [3]: 1.51 | Selective Index (SI) [5]: 6.13

Reference: PMC2939291 (Experimental parasitology, 2010)
